Activity calls are given as the source filed them.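 How the source made its calls: active means inhibition of 30% or more at any tested concentration; inactive means the rest.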
Target: Leucine aminopeptidase (Plasmodium falciparum (isolate 3D7)) (UniProt Q8IL11)
Test: P. falciparum leucine aminopeptidase M17 inhibition – biochemical, QFRET, H-Leu-NHMec substrate, set 3, selectivity assay for PFM18AAP inhibitor project, dose response (AID 624175)
Details: recombinant PfM17LAP, H-Leu-NHMec fluorogenic cleavage
In short: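 test system = recombinant PfM17LAP enzyme | compound dosing = 10-point twofold dilution series, 100 down to 0.2 µM, 2% DMSO | timing = enzyme reaction of 90 min at room temperature | measured by = fluorescence of released NHMec, excitation 370 nm, emission 460 nm | evaluation = % inhibition and fitted IC50 | repeats = triplicate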

Sequence of Leucine aminopeptidase (Plasmodium falciparum (isolate 3D7)) (Q8IL11 whole entry, looked up): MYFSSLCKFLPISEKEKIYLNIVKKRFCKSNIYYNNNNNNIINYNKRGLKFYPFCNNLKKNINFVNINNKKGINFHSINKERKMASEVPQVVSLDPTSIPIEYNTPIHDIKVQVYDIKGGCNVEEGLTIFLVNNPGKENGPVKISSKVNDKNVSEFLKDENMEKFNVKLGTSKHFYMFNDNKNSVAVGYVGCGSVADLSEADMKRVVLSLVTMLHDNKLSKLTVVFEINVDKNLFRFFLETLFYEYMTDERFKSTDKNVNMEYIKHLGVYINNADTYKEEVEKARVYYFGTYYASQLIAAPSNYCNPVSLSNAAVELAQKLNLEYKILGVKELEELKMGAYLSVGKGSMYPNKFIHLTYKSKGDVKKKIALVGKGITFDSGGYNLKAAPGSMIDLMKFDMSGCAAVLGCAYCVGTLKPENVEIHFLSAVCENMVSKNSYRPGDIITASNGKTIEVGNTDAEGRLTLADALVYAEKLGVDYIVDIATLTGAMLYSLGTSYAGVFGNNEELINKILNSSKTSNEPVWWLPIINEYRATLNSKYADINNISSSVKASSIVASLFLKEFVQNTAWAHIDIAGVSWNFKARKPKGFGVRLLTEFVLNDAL

Work on `CN(CCc1ccc(O)c(O)c1)c1ccnc2cc(Cl)ccc12` yielded an IC50 of 44 µM.
In the case of `COc1ccc(CCNc2ccnc3cc(Cl)ccc23)cc1OC`, the inhibition (at 100 µM (top of the series)) is reported as “inactive”.
With `COc1ccc(CCNC(=O)c2cc(C)ccc2N)cc1OC` the inhibition (at 100 µM (top of the series)) was “inactive”.
`CC(C)(CNc1ccnc2ccccc12)c1ccc(O)c(O)c1` was tested, and the IC50 was 101 µM.
Compound `Cc1cccc2c(N(C)CCc3ccc(O)c(O)c3)ccnc12` has an IC50 of 55.1 µM.
In the case of `COc1ccc(CCNc2ccnc3c(F)cccc23)cc1OC`, the inhibition (at 100 µM (top of the series)) is reported as “inactive”.
In the case of `CN(CCc1ccc(O)c(O)c1)c1c2ccccc2nc2ccccc12`, the inhibition (at 100 µM (top of the series)) is reported as “inactive”.
In the case of `Oc1ccc(C2CCN(c3ccnc4ccccc34)C2)cc1O` (centres undefined), the IC50 is reported as 30.3 µM.
`Oc1ccc(C2CCCN(c3ccnc4ccccc34)C2)cc1O` (centres undefined) gave an IC50 of 53.2 µM.
Work on `Oc1ccc(CCCNc2c3c(nc4ccccc24)CCCC3)cc1O` yielded an IC50 of 56 µM.
In the case of `COc1ccc(CCN(C)c2ccnc3c(F)cccc23)cc1OC`, the inhibition (at 100 µM (top of the series)) is reported as “inactive”.
In the case of `COc1ccc(CCNc2cc(C)nc3ccccc23)cc1OC`, the inhibition (at 100 µM (top of the series)) is reported as “inactive”.
In the case of `Oc1ccc(CCNc2ccnc3cc(Cl)ccc23)cc1O`, the IC50 is reported as 73.4 µM.
In the case of `COc1ccc(C2CCN(c3ccnc4ccccc34)CC2)cc1OC`, the inhibition (at 100 µM (top of the series)) is reported as “inactive”.
Compound `CN(CCCc1ccc(O)c(O)c1)c1ccnc2ccccc12` has an IC50 of 57.6 µM.
With `CCN(CC)Cc1cc(Nc2ccnc3cc(Cl)ccc23)ccc1O` the inhibition (at 50 µM (top of the series)) was “inactive”.
`Cc1cccc2c(NCCc3ccc(O)c(O)c3)ccnc12` gave an IC50 of 65.3 µM.
Compound `CN(CCc1ccc(O)c(O)c1)c1ccnc2c(F)cccc12` has an IC50 of 34.6 µM.
With `COc1ccc(CCNc2ncnc3ccccc23)cc1OC` the inhibition (at 100 µM (top of the series)) was “inactive”.
Compound `Cc1cc(N(C)CCc2ccc(O)c(O)c2)c2ccccc2n1` has an IC50 of 47.4 µM.
`COc1ccc(CCN(C)c2ccnc3c(C)cccc23)cc1OC` was tested, and the inhibition (at 100 µM (top of the series)) was “inactive”.
`COc1ccc(CCNc2c3c(nc4ccc(C)cc24)CCCC3)cc1OC` was tested, and the inhibition (at 100 µM (top of the series)) was “inactive”.
`COc1ccc(CCCNc2c3c(nc4ccccc24)CCCC3)cc1OC` was tested, and the inhibition (at 100 µM (top of the series)) was “inactive”.
With `COc1ccc(CCN(C)c2c3ccccc3nc3ccccc23)cc1OC` the inhibition (at 100 µM (top of the series)) was “inactive”.
With `COc1cc(Br)c(CCNc2ccnc3ccccc23)cc1OC` the inhibition (at 100 µM (top of the series)) was “inactive”.
With `COc1ccc(CCN(C)c2ncnc3ccccc23)cc1OC` the inhibition (at 100 µM (top of the series)) was “inactive”.
With `Oc1ccc(CCNc2ccnc3c(F)cccc23)cc1O` the IC50 was 35.7 µM.
`COc1cc(Br)c(CCNc2c3ccccc3nc3ccccc23)cc1OC` was tested, and the inhibition (at 100 µM (top of the series)) was “inactive”.
In the case of `COc1ccc(CCN(C)c2cc(C)nc3ccccc23)cc1OC`, the inhibition (at 100 µM (top of the series)) is reported as “inactive”.
`Oc1ccc(C2CCN(c3ccnc4ccccc34)CC2)cc1O` gave an IC50 of 38.4 µM.
For `Oc1cccc(CCNc2ccnc3ccccc23)c1O`, the IC50 was 35.3 µM.
For `COc1ccc(CCNc2ccnc3c(C)cccc23)cc1OC`, the inhibition (at 100 µM (top of the series)) was “inactive”.
With `CN(CCCc1ccc(O)c(O)c1)c1c2ccccc2nc2ccccc12` the inhibition (at 100 µM (top of the series)) was “inactive”.
With `COc1ccc(C2CCN(c3ccnc4ccccc34)C2)cc1OC` (centres undefined) the inhibition (at 100 µM (top of the series)) was “inactive”.
With `COc1ccc(CCN(C)c2ccnc3cc(Cl)ccc23)cc1OC` the inhibition (at 100 µM (top of the series)) was “inactive”.
`CCN(CCc1ccc(OC)c(OC)c1)c1c2ccccc2nc2ccccc12` was tested, and the inhibition (at 100 µM (top of the series)) was “inactive”.
`CCOc1ccc2nccc(NCCc3ccc(OC)c(OC)c3)c2c1` was tested, and the inhibition (at 100 µM (top of the series)) was “inactive”.
For `CCOc1ccc2nccc(N(C)CCc3ccc(OC)c(OC)c3)c2c1`, the inhibition (at 100 µM (top of the series)) was “inactive”.
For `Clc1c2c(nc3ccccc13)CCCC2`, the inhibition (at 100 µM (top of the series)) was “inactive”.
With `CC(Cc1ccc(O)c(O)c1)Nc1ccnc2ccccc12` (centres undefined) the IC50 was 76.5 µM.
`CN(CCc1ccc(O)c(O)c1)c1ncnc2ccccc12` gave an IC50 of 30.4 µM.
In the case of `COc1ccc(CCCN(C)c2c3ccccc3nc3ccccc23)cc1OC`, the inhibition (at 100 µM (top of the series)) is reported as “inactive”.
`COc1cc(Br)c(CCNc2c3c(nc4ccccc24)CCCC3)cc1OC` was tested, and the inhibition (at 100 µM (top of the series)) was “inactive”.
`Nc1c2ccccc2nc2ccccc12` was tested, and the inhibition (at 100 µM (top of the series)) was “inactive”.
